We go through one compound from ChEMBL document CHEMBL4428053, “Application of a Parallel Synthetic Strategy in the Discovery of Biaryl Acyl Sulfonamides as Efficient and Selective NaV1.7 Inhibitors” (J Med Chem, 2016).

The source made the active and inactive calls. The calls are words filed in the database; no cut-off is given here.

The target in series [1] is T1, Sodium channel protein type 9 subunit alpha (Homo sapiens, UniProt Q15858). The series can be described thus: Inhibition of human Nav1.7 expressed in HEK293 cells incubated for 3 to 5 mins at -125 mV holding potential by electrophysiology assay. The series is classed as cell-based.
The nature of series [2]: Clearance in Harlan rat at 1 mg/kg, iv by LC-MS/MS analysis. The format is ADME, organism-based. Conditions: in vivo. In a few lines:
(§1)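 Male fed rats. The IV dose was given in 100% DMSO. The oral dose was given in 1% Tween 80, 2% HPMC, 97% water/NaOH (pH 8.5).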

Series [3] can be described thus: Oral bioavailability in Harlan rat at 10 mg/kg by LC-MS/MS analysis. The settings on record: in vivo. The format is ADME, organism-based. In a few lines:
as §1

For series [4], the target named is Sodium channel protein type 9 subunit alpha (Mus musculus, UniProt Q62205). As to the kind of experiment: Inhibition of Nav1.7 in C57BL/6 mouse DRG neurons assessed as reduction in native TTX-S current amplitude by manual patch clamp electrophysiology assay. Background: Patch clamp records ionic current or voltage across a cell membrane.
For series [5], the system named is Mus musculus. The series can be described thus: In vivo inhibition of Nav1.7 in C57BL/6 mouse assessed as reduction in histamine-induced scratching bouts at 30 mg/kg, po administered 4 hrs prior to histamine challenge measured for 15 mins. The series is classed as functional, organism-based. Put shortly:
(§2)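 Mice were dosed orally with vehicle, diphenhydramine (30 mg/kg, n = 8) or test article at 30 (n = 9), 100 (n = 10) or 300 (n = 10) mg/kg; vehicle n = 12. All groups received histamine intradermally. Total scratch bouts were counted, with unbound plasma concentration reported per dose. Statistics: one-way ANOVA with Dunnett's test versus vehicle.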

Series [6] has as its target Sodium channel protein type 1 subunit alpha (Homo sapiens, UniProt P35498). As to the kind of experiment: Inhibition of human Nav1.1 expressed in HEK293 cells assessed as reduction in peak inward current by manual whole cell patch clamp electrophysiology assay. The format is cell-based.
The target in series [7] is Sodium channel protein type 4 subunit alpha (Homo sapiens, UniProt P35499). The series can be described thus: Inhibition of human Nav1.4 expressed in HEK293 cells assessed as reduction in peak inward current by manual whole cell patch clamp electrophysiology assay. The format is cell-based.
In series [8] the target is Sodium channel protein type 8 subunit alpha (Homo sapiens, UniProt Q9UQD0). The series can be described thus: Inhibition of human Nav1.6 expressed in HEK293 cells assessed as reduction in peak inward current by manual whole cell patch clamp electrophysiology assay. The series is classed as cell-based.
For series [9], the target named is Sodium channel protein type 10 subunit alpha (Homo sapiens, UniProt Q9Y5Y9). As to the kind of experiment: Inhibition of human Nav1.8 expressed in CHO cells assessed as reduction in peak inward current by manual whole cell patch clamp electrophysiology assay. The format is cell-based.
For series [10], the target named is T1, Sodium channel protein type 9 subunit alpha. The series can be described thus: Inhibition of human Nav1.7 at resting/closed state expressed in HEK293 cells at -140 mV holding potential by manual whole cell patch clamp electrophysiology assay. The series is classed as cell-based.
Series [11] shares this target. The series can be described thus: Inhibition of human Nav1.7 at 20% inactivated state expressed in HEK293 cells at -140 mV holding potential followed by channel inactivation by manual whole cell patch clamp electrophysiology assay. The format is cell-based. In a few lines:
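Tested on channels about 20% inactivated.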

A short description of series [12]: Toxicity in naive C57BL/6 mouse assessed as effect on basic locomotor movement at 300 mg/kg, po measured after 4 hrs for 60 mins by open field test. The format is organism-based. The settings on record: in vivo. In a few lines: (§3)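 Naive mice were dosed orally with vehicle or test article at 30, 100 or 300 mg/kg (n = 10 per group). Total basic movement in an open-field arena was recorded after dosing, and unbound plasma concentration was reported per dose.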

Series [13] can be described thus: Unbound plasma concentration in C57BL/6 mouse model of histamine-induced scratching at 30 mg/kg, po administered 4 hrs prior to histamine challenge. The format is ADME, organism-based. Conditions: in vivo. Put shortly:
as §2

In series [14] the test system is Mus musculus. As to the kind of experiment: In vivo inhibition of Nav1.7 in C57BL/6 mouse assessed as unbound plasma concentration required to reduce histamine-induced scratching bouts at 100 mg/kg, po administered 4 hrs prior to histamine challenge measured for 15 mins. The format is functional, organism-based. Put shortly: as §2
Series [15] in a line: Free plasma concentration in naive C57BL/6 mouse assessed as effect on basic locomotor movement at 100 mg/kg, po measured after 4 hrs for 60 mins by open field test. The settings on record: in vivo. The series is classed as ADME, organism-based. In a few lines: as §3
A short description of series [16]: Unbound plasma concentration in C57BL/6 mouse model of histamine-induced scratching at 300 mg/kg, po administered 4 hrs prior to histamine challenge. The format is ADME, organism-based. Conditions: in vivo. In a few lines: as §2
For series [17], the target named is Voltage-gated inwardly rectifying potassium channel KCNH2 (Homo sapiens, UniProt Q12809).
The target in a further series is Cytochrome P450 2C9 (Homo sapiens, UniProt P11712).

T1 sequence (Q15858 whole entry): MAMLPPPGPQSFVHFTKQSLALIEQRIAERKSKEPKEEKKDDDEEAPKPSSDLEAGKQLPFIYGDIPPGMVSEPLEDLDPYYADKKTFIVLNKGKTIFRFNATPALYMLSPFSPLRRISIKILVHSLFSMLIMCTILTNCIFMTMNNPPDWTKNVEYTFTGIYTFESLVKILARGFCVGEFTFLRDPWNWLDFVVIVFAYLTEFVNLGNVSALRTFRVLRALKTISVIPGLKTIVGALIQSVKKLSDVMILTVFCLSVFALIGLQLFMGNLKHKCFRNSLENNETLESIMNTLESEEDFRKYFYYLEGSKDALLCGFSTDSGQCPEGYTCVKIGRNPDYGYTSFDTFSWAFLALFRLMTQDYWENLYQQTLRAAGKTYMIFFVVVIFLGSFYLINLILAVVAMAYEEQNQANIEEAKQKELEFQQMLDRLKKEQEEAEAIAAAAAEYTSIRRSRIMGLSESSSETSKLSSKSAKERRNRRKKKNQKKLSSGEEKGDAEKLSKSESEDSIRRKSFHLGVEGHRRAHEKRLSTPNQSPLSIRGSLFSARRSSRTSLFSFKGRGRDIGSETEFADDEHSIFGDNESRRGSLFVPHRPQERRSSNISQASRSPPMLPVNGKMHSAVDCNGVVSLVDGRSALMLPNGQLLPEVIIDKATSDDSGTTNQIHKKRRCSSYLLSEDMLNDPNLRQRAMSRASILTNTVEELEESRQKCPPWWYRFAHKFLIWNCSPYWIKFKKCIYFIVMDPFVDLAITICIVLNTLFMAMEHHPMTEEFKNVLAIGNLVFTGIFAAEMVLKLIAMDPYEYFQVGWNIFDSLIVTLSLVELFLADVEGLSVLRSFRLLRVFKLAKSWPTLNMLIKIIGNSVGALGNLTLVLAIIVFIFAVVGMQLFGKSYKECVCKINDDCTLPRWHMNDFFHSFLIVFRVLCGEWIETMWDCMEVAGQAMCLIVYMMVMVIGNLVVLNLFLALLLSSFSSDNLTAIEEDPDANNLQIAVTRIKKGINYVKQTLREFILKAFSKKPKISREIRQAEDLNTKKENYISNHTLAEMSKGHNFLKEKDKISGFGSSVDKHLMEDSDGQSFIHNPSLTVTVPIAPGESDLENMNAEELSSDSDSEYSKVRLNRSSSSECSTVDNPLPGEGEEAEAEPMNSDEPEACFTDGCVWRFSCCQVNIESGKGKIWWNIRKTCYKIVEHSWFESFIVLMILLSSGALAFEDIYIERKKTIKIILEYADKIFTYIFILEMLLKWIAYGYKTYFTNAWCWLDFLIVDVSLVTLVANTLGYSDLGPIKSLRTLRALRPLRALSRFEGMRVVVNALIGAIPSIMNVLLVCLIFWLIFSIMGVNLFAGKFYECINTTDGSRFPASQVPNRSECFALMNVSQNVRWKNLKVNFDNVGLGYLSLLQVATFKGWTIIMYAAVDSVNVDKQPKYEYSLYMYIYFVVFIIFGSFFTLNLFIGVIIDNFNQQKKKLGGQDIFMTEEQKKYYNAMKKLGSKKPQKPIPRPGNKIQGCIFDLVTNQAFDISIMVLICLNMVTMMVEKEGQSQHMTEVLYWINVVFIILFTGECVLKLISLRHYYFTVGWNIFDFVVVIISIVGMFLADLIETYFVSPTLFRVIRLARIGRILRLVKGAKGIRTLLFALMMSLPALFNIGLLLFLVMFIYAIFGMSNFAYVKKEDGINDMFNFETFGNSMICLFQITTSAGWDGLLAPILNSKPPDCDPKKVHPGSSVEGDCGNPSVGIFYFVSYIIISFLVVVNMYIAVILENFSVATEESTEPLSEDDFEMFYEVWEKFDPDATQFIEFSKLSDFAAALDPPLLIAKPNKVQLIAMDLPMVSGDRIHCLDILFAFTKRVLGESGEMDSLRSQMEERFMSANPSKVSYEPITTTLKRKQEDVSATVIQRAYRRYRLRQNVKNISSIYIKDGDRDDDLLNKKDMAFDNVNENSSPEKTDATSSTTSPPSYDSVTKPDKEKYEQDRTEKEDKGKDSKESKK
Voltage-gated inwardly rectifying potassium channel KCNH2, sequence (Q12809 whole entry): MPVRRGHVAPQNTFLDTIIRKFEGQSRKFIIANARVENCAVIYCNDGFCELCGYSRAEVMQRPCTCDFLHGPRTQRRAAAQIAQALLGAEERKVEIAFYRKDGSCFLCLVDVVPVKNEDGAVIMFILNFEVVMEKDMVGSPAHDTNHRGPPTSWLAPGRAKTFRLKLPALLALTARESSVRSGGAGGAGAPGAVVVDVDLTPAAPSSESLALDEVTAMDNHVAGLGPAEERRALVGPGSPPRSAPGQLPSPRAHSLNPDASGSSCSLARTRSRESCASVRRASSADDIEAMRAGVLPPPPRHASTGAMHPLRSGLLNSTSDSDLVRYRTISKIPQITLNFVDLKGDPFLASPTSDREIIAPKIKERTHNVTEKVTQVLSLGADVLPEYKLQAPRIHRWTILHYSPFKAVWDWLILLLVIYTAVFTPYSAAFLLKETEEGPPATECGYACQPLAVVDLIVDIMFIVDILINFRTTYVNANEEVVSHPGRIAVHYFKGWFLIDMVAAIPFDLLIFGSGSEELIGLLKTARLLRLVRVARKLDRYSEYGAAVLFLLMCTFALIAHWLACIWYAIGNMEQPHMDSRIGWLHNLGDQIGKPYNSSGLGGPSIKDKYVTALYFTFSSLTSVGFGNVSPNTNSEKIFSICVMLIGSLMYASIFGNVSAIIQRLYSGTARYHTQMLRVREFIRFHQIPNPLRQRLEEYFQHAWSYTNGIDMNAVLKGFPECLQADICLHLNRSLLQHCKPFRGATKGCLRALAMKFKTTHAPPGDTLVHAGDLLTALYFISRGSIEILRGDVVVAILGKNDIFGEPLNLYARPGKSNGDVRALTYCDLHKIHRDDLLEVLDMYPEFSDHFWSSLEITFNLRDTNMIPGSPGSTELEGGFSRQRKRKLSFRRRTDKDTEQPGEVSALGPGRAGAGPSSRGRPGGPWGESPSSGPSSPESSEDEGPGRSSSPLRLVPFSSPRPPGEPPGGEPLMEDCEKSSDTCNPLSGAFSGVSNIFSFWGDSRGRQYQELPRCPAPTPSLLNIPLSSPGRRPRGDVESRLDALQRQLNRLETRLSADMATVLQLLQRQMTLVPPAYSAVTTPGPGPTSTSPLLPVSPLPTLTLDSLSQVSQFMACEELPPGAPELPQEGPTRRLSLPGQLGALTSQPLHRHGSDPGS
Sodium channel protein type 9 subunit alpha (Mus musculus, UniProt Q62205), sequence (Q62205 whole entry): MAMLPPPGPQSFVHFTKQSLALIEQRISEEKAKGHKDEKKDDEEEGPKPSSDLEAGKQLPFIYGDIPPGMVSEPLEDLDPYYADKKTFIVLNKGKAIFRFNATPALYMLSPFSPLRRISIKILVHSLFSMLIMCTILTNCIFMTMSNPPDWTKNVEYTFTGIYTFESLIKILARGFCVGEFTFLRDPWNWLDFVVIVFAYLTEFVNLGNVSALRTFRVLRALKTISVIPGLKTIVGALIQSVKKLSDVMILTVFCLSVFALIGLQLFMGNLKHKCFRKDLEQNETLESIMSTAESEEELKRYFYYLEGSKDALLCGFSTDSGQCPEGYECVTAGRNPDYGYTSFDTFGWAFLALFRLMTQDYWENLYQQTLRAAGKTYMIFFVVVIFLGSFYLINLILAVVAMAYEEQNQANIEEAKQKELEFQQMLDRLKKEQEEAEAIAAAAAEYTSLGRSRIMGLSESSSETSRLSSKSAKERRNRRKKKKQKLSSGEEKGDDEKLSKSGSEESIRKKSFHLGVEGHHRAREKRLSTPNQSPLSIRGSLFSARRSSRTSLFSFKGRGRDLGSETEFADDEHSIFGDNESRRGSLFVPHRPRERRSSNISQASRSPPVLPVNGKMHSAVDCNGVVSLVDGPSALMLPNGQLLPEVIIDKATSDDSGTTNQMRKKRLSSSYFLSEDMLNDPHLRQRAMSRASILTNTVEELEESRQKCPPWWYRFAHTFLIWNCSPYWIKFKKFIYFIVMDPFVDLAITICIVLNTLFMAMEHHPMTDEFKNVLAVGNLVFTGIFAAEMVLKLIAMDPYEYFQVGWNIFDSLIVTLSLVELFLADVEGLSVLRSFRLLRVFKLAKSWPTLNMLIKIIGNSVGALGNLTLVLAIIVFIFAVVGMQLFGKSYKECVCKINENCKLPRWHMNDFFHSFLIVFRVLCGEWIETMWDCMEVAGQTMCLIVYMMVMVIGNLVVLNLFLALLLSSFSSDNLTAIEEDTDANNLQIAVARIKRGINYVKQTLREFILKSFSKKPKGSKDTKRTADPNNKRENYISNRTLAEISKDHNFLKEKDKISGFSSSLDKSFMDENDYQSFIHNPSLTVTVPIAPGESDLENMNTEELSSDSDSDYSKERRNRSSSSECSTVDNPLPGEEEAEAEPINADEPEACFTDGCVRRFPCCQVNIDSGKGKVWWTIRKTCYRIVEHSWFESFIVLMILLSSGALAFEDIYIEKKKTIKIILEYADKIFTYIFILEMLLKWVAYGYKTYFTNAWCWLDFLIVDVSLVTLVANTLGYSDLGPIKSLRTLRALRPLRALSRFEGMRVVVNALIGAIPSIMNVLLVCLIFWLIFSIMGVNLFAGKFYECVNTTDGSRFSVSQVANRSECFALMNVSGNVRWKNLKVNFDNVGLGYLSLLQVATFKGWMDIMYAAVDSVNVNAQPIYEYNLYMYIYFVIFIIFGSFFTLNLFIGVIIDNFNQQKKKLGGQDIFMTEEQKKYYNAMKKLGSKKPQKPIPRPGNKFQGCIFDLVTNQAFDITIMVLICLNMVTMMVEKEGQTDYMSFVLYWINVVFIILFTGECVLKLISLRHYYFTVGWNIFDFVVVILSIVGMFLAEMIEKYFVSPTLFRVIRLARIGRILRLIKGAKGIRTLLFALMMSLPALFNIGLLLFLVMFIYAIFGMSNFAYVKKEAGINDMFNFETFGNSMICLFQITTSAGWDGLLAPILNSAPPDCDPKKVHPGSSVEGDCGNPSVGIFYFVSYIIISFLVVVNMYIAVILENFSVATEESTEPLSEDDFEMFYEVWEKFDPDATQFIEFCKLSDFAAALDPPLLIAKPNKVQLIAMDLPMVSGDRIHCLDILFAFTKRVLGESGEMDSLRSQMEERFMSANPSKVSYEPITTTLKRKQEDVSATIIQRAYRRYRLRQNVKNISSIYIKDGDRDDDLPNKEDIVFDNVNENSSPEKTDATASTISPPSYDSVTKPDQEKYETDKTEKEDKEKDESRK

`COc1cc(C(=O)NS(C)(=O)=O)c(F)cc1-c1cnc(Oc2cc(F)ccc2F)c(Cl)c1`: the IC50 in [1] was found to be 69 nM; in series [4] it was 270 nM; in series [6], 8.5 µM; in series [7], 1100 nM; in [8], 9.4 µM; in [9], 15.6 µM. In addition, the IC50 in series [10] was above 30 µM; in series [11], 51 nM; at Cytochrome P450 2C9, 45.3 µM. In addition, the clearance in series [2] is 6.5 mL/min/kg. This compound also yielded a bioavailability in series [3] above 100%. In addition, the inhibition result with Mus musculus [5] was “inactive”. In addition, the Activity result in [12] is “Non-Toxic”. In addition, the figures for the “Cp(f)” value in series [13], in series [15] and in series [16] were 0.294 µM, 2.39 µM and 4.16 µM, respectively. The outcome with Mus musculus [14] was inactive. Also, the Ki in series [17] is above 30 µM.

By IC50 is commonly meant the concentration needed to halve the response being measured. As usually defined, the clearance is a measure of how efficiently the substance is removed, as volume per time. Low values mean inefficient removal, high ones efficient removal. As usually defined, the bioavailability is the share of a dose that reaches the circulation, judged against a reference dose that is usually intravenous. A high value points to good availability. What is called Ki is a measure of affinity in units of concentration, obtained from inhibition or displacement.
